Experimental data taken from ChEMBL document CHEMBL1154674, “Synthesis and evaluation of three 18F-labeled aminophenylbenzothiazoles as amyloid imaging agents” (J Med Chem, 2009).
Blank lines part the entries; values can stand above or below the compound they belong to.

Assays:
Type in all cases: ADME, organism-based, Macaca mulatta
[1] = Drug level in normal rhesus monkey thalamus assessed as standard uptake value at 96.3 MBq, iv after 4.5 mins by microPET; conditions: in vivo, 0.075 h
[2] = Drug level in normal rhesus monkey thalamus assessed as standard uptake value at 96.3 MBq, iv after 115 mins by microPET; conditions: in vivo
[3] = Drug level in normal rhesus monkey cerebellum assessed as standard uptake value at 96.3 MBq, iv after 0.5 mins by microPET; conditions: in vivo
Outline: (§1)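 One normal rhesus monkey, each tracer given iv via the vena saphena (81.2, 96.3 or 109.4 MBq), with 1 day between tracer injections. Dynamic brain μPET over 180 min used frames of 5 × 60 s, 5 × 120 s, 9 × 300 s and 12 × 600 s. Images were reconstructed by filtered back projection with a RAMP filter. Regional time-activity curves were expressed as SUV.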

[4] = Drug level in normal rhesus monkey pons assessed as standard uptake value at 96.3 MBq, iv after 135 mins by microPET; conditions: in vivo, 2.25 h
[5] = Drug level in normal rhesus monkey cerebellum assessed as standard uptake value at 96.3 MBq, iv after 85 mins by microPET; conditions: in vivo; outline: as §1
[6] = Drug level in normal rhesus monkey frontal cortex assessed as standard uptake value at 96.3 MBq, iv after 2.5 mins by microPET; conditions: in vivo
[7] = Drug level in normal rhesus monkey frontal cortex assessed as standard uptake value at 96.3 MBq, iv after 3.5 mins by microPET; conditions: in vivo
[8] = Drug level in normal rhesus monkey frontal cortex assessed as standard uptake value at 96.3 MBq, iv after 6 mins by microPET; conditions: in vivo, 0.1 h
[9] = Drug level in normal rhesus monkey white matter assessed as standard uptake value at 96.3 MBq, iv after 57.5 mins by microPET; conditions: in vivo
[10] = Drug level in normal rhesus monkey thalamus assessed as standard uptake value at 109.4 MBq, iv after 111 mins by microPET; conditions: in vivo
[11] = Drug level in normal rhesus monkey pons assessed as standard uptake value at 109.4 MBq, iv after 3.5 mins by microPET; conditions: in vivo
[12] = Drug level in normal rhesus monkey cerebellum assessed as standard uptake value at 109.4 MBq, iv after 32.5 mins by microPET; conditions: in vivo
Outline: (§2)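 One normal rhesus monkey received each tracer via the vena saphena, with 1 day between injections. Dynamic μPET ran 180 min for 18F tracers (5×60 s, 5×120 s, 9×300 s, 12×600 s) and 90 min for the 11C tracer (5×60 s, 5×120 s, 9×300 s, 3×600 s). Filtered back-projection reconstruction (RAMP filter) was used. Time-activity curves were drawn to give regional SUV.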

[13] = Drug level in normal rhesus monkey cerebellum assessed as standard uptake value at 109.4 MBq, iv after 129 mins by microPET; conditions: in vivo, 2.15 h
[14] = Drug level in normal rhesus monkey thalamus assessed as standard uptake value at 109.4 MBq, iv after 32.5 mins by microPET; conditions: in vivo
[15] = Drug level in normal rhesus monkey cerebellum assessed as standard uptake value at 109.4 MBq, iv after 0.875 mins by microPET; conditions: in vivo, 52 s
[16] = Drug level in normal rhesus monkey cerebellum assessed as standard uptake value at 109.4 MBq, iv after 4.5 mins by microPET; conditions: in vivo, 0.075 h
Outline: (§3)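 Single normal rhesus monkey; each tracer given iv via the vena saphena, with 1 day between tracer injections. Dynamic μPET ran 180 min (5×60 s, 5×120 s, 9×300 s, 12×600 s). Images were reconstructed by filtered back projection with a RAMP filter. Regional time-activity curves were expressed as SUV.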

[17] = Drug level in normal rhesus monkey white matter assessed as standard uptake value at 109.4 MBq, iv after 0.375 mins by microPET; conditions: in vivo, 22 s
[18] = Drug level in normal rhesus monkey white matter assessed as standard uptake value at 109.4 MBq, iv after 3.5 mins by microPET; conditions: in vivo
[19] = Drug level in normal rhesus monkey white matter assessed as standard uptake value at 109.4 MBq, iv after 12.5 mins by microPET; conditions: in vivo
[20] = Drug level in normal rhesus monkey pons assessed as standard uptake value at 81.2 MBq, iv after 4.5 mins by microPET; conditions: in vivo, 0.075 h
[21] = Drug level in normal rhesus monkey parietal cortex assessed as standard uptake value at 81.2 MBq, iv after 52.5 mins by microPET; conditions: in vivo, 0.875 h
[22] = Drug level in normal rhesus monkey white matter assessed as standard uptake value at 81.2 MBq, iv after 10 mins by microPET; conditions: in vivo
[23] = Drug level in normal rhesus monkey thalamus assessed as standard uptake value at 81.2 MBq, iv after 115 mins by microPET; conditions: in vivo
[24] = Drug level in normal rhesus monkey frontal cortex assessed as standard uptake value at 81.2 MBq, iv after 105 mins by microPET; conditions: in vivo, 1.75 h; outline: as §3
[25] = Drug level in normal rhesus monkey frontal cortex assessed as standard uptake value at 81.2 MBq, iv after 2.5 mins by microPET; conditions: in vivo
[26] = Drug level in normal rhesus monkey frontal cortex assessed as standard uptake value at 81.2 MBq, iv after 32.5 mins by microPET; conditions: in vivo
[27] = Drug level in normal rhesus monkey cerebellum assessed as standard uptake value at 152.9 MBq, iv after 32.5 mins by microPET; conditions: in vivo
Outline: (§4)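 Single normal rhesus monkey; tracer given iv via the vena saphena, 1 day apart from the other tracer injections. Dynamic μPET ran 90 min (5×60 s, 5×120 s, 9×300 s, 3×600 s). Images were reconstructed by filtered back projection with a RAMP filter. Regional time-activity curves were expressed as SUV.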

[28] = Drug level in normal rhesus monkey cerebellum assessed as standard uptake value at 152.9 MBq, iv after 65 mins by microPET; conditions: in vivo; outline: as §2
[29] = Drug level in normal rhesus monkey frontal cortex assessed as standard uptake value at 152.9 MBq, iv after 65 mins by microPET; conditions: in vivo; outline: as §4
[30] = Drug level in normal rhesus monkey cerebellum assessed as standard uptake value at 152.9 MBq, iv after 0.5 mins by microPET; conditions: in vivo; outline: as §2
[31] = Drug level in normal rhesus monkey thalamus assessed as standard uptake value at 152.9 MBq, iv after 37.5 mins by microPET; conditions: in vivo, 0.625 h
[32] = Drug level in normal rhesus monkey thalamus assessed as standard uptake value at 152.9 MBq, iv after 57.5 mins by microPET; conditions: in vivo
[33] = Drug level in normal rhesus monkey pons assessed as standard uptake value at 152.9 MBq, iv after 85 mins by microPET; conditions: in vivo
[34] = Drug level in normal rhesus monkey parietal cortex assessed as standard uptake value at 152.9 MBq, iv after 2.5 mins by microPET; conditions: in vivo
[35] = Drug level in normal rhesus monkey parietal cortex assessed as standard uptake value at 152.9 MBq, iv after 6 mins by microPET; conditions: in vivo, 0.1 h
[36] = Drug level in normal rhesus monkey parietal cortex assessed as standard uptake value at 152.9 MBq, iv after 42.5 mins by microPET; conditions: in vivo

SUV [1]: 1.93
SUV [2]: 2.14
SUV [3]: 0.54
SUV [4]: 1.92
SUV [5]: 1.03
SUV [6]: 1.8
SUV [7]: 1.39
SUV [8]: 1.97
SUV [9]: 1.37
Structure (SMILES): CN(C)c1ccc2nc(-c3ccc([18F])cc3)sc2c1

SUV [10]: 4.72
SUV [11]: 3.33
SUV [12]: 4.03
SUV [13]: 2.36
SUV [14]: 5.59
SUV [15]: 3.51
SUV [16]: 6.13
SUV [17]: -0.01
SUV [18]: 2.22
SUV [19]: 3.01
Structure (SMILES): Nc1ccc2nc(-c3ccc([18F])cc3)sc2c1

SUV [20]: 5.172
SUV [21]: 3.552
SUV [22]: 3.524
SUV [23]: 5.209
SUV [24]: 4.68
SUV [25]: 4.284
SUV [26]: 5.574
Structure (SMILES): CNc1ccc2nc(-c3ccc([18F])cc3)sc2c1

SUV [27]: 1.143
SUV [28]: 0.723
SUV [29]: 0.653
SUV [30]: 0.053
SUV [31]: 1.364
SUV [32]: 0.88
SUV [33]: 0.718
SUV [34]: 1.106
SUV [35]: 2.16
SUV [36]: 0.906
Structure (SMILES): [11CH3]Nc1ccc(-c2nc3ccc(O)cc3s2)cc1 [PITTSBURGH COMPOUND B]
